In article PMC4618645 (Pharmacology Research & Perspectives, 2015):
“And” between values parts separate entries of the source, which are not always exact repeats. Identical values can stand only once. “Also recorded” adds a separate entry of the source. Like-named read-outs stand apart in the source and are kept apart here.

Key:
[1] = tested on: CYP2D6; conditions: CYP2D6 with MDMA in human liver microsomes; ref Heydari et al. [2004]; cited from earlier work
[2] = tested on: CYP2D6; conditions: humans; ref O'Mathuna et al. [2008]; cited from earlier work
[3] = Pharmacokinetics of diclofenac in rats after 3 days administration of sesamin; format: in vivo, rat; conditions: for AUC(0-t) / Cmax / Tmax / half-life: rat, plasma, po, 10 mg/kg; for AUC(0-t): AUC0–24 h; for AUC(0-t) / Cmax / Tmax: diclofenac 10 mg/kg bw intragastric; for half-life: t1/2, diclofenac 10 mg/kg bw intragastric
[4] = format: in vivo, rat; conditions: rats
[5] = Estimation of the maximum inlet concentration to the liver; set-up: species or system human; conditions: for absorption rate constant: assumed, roughly estimated from the data by Tomimori et al. [2013]; for maximum inlet concentration to the liver: humans, following the 50 mg oral dose, eqn. 1
[6] = humans, sesamin supplement 50 mg/day for 28 days; ref Tomimori et al. [2013]; cited from earlier work
[7] = tested on: CYP2C9; conditions: cited from earlier work
[8] = molecular target: T1, CYP2C in rat liver microsomes (CYP2C11) (Rattus norvegicus, UniProt P08683); format: biochemical
T1 sequence (P08683 1-500): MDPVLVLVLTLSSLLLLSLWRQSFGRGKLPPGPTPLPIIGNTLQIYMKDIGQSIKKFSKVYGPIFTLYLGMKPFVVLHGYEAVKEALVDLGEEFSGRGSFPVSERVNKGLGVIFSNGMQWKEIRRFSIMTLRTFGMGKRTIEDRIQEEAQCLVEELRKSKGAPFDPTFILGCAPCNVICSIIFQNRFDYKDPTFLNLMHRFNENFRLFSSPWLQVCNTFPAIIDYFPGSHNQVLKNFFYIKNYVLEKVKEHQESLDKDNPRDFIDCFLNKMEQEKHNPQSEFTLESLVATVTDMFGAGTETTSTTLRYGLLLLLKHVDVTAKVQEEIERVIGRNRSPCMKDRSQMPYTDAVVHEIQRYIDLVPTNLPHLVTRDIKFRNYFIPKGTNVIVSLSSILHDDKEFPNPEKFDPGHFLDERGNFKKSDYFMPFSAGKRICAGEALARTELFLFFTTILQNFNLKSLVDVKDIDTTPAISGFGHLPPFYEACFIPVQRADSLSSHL

[9] = molecular target: CYP2C9 (Homo sapiens, UniProt P11712); format: biochemical; conditions: human liver microsomes, pH 7.4, probe diclofenac (100 μmol/L), diclofenac hydroxylation
[10] = tested on: rat CYP2C (rat liver microsomes); format: biochemical
Procedure, shortened: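 Rat liver microsomes (0.5 mg protein/mL) with 1 mmol/L NADPH in 100 mmol/L phosphate (pH 7.4), 37°C. Test compound in DMSO (20 μmol/L final) versus DMSO reference. Difference spectra (400–500 nm) were taken at 0–120 min, tracking A459 minus A500. Parent and catechol metabolites were quantified in parallel by HPLC of methanol-quenched aliquots taken at the same times. Mean ± SD, at least duplicates.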

[11] = molecular target: T2, recombinant rat CYP2C11 (Rattus norvegicus, UniProt P08683); experiment: Sesamin-induced difference spectrum of recombinant rat CYP2C11; format: biochemical; conditions: recombinant rat CYP2C11, NADPH, 20 μmol/L sesamin
T2 sequence (P08683 1-500): T1 sequence (P08683 1-500)
Procedure, shortened: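 Recombinant rat CYP2C11 from baculovirus-infected insect cells (50 pmol/mL) with 1 mmol/L NADPH in 100 mmol/L phosphate (pH 7.4) at 37°C. Test compound in DMSO (20 μmol/L final) went into the sample cuvette and an equal volume of DMSO into the reference. Difference spectra were recorded over 400–500 nm after 7 and 60 min incubation.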

[12] = Plasma concentration of sesamin in rats; format: in vivo; conditions: rat, po, 100 mg/kg
Procedure, shortened: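 Test compound in corn oil was given intragastrically by feeding needle. The organic phase was dried and the residue taken up in 100 μL acetonitrile. HPLC: methanol/0.05% TFA gradient, fluorescence ex 298/em 325 nm; mean ± SD, n = 12.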

[13] = Hepatic sesamin concentration in rats; format: in vivo; conditions: rat, liver, oral, 100 mg/kg
[14] = tested on: rat CYP2C; format: in vivo; conditions: rats, sesamin 0, 10, 100 mg/kg bw for 7 days
Procedure, shortened: (§1)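 Male Sprague–Dawley rats were acclimated for 7 days before dosing. Liver microsomes: liver rinsed in ice-cold saline, homogenized in four volumes of ice-cold 1.15% KCl, spun at 10,000g for 20 min, then the supernatant at 100,000g for 60 min. The pellet was resuspended in 20 mmol/L phosphate buffer (pH 7.4) with 1.15% KCl. Protein was measured by bicinchoninate assay.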

[15] = tested on: CYP2C-mediated diclofenac hydroxylation activity; format: in vivo, rat; conditions: rats, sesamin 0, 10, 100 mg/kg bw for 7 days
Procedure, shortened: as §1

[16] = assumed; ref Moazzami et al. [2007]; cited from earlier work
[17] = after sesamin 10 mg/kg bw for 3 days
[18] = after sesamin 100 mg/kg bw for 3 days
[19] = control (0 mg/kg bw sesamin for 3 days)

Sequence of CYP2C9 (Homo sapiens, UniProt P11712) (P11712 whole entry): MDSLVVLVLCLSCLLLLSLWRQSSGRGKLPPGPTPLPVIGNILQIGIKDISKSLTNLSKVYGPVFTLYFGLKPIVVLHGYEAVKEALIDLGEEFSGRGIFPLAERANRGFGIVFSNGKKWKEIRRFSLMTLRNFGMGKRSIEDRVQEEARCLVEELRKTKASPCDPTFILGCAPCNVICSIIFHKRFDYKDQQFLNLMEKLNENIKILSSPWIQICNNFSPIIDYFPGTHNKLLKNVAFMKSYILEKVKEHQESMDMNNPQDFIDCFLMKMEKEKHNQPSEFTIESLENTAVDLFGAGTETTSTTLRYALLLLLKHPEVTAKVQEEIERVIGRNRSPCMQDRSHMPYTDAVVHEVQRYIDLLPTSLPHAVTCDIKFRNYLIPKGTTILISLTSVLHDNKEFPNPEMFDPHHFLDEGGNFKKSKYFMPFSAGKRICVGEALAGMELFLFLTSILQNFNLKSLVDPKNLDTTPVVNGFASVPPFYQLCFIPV

## CNC(C)Cc1ccc2c(c1)OCO2 (centres unmarked) [MDMA, 3,4-Methylenedioxymethamphetamine]
[1]
  kinact: 0.12 to 0.26 min⁻¹
[2]
  increase of dextromethorphan AUC0-8 h when administered with MDMA: approximately 10 fold
  increase of dextromethorphan AUC after MDMA administration: approximately 10 fold
  increase of dextromethorphan Cmax after MDMA administration: approximately 10 fold

## O=C(O)Cc1ccccc1Nc1c(Cl)cccc1Cl [diclofenac]
[3]; [17]
  AUC(0-t): 4620 ng·h/mL
  Cmax: 1200 ± 500 ng/mL
  Tmax: 7 min
  half-life: 14.8 ± 9.3 h
[3]; [18]
  AUC(0-t): 6930 ng·h/mL
  Cmax: 1300 ± 600 ng/mL
  Tmax: 7.2 min
  half-life: 11.1 ± 6.8 h
[3]; [19]
  AUC(0-t): 4880 ng·h/mL
  Cmax: 1800 ± 800 ng/mL
  Tmax: 5.4 min
  half-life: 10.6 ± 2.9 h
[4]; rat, plasma, po, 10 mg/kg, AUC0–24 h, diclofenac 10 mg/kg bw intragastric, control (0 mg/kg bw sesamin at same time)
  AUC(0-t): 5480 ng·h/mL
[4]; rat, plasma, po, 10 mg/kg, Cmax, diclofenac 10 mg/kg bw intragastric, control (0 mg/kg bw sesamin at same time)
  Cmax: 2100 ± 1700 ng/mL
[4]; rat, plasma, po, 10 mg/kg, Tmax, diclofenac 10 mg/kg bw intragastric, control (0 mg/kg bw sesamin at same time)
  Tmax: 5.6 min
[4]; rat, plasma, po, 10 mg/kg, t1/2, diclofenac 10 mg/kg bw intragastric, control (0 mg/kg bw sesamin at same time)
  half-life: 9.8 ± 5.1 h

## c1cc2c(cc1[C@H]1OC[C@H]3[C@@H]1CO[C@@H]3c1ccc3c(c1)OCO3)OCO2 [episesamin]
[5]
  absorption rate constant: 1.5 h⁻¹
  maximum inlet concentration to the liver: 410 nmol/L
[6]
  accumulation after repeated administration: did not detect the accumulation; also recorded: no accumulation
[7]; recombinant human CYP2C9, ref previous studies of the authors
  kinact/Ki value for recombinant human CYP2C9 relative to sesamin: five times smaller
[7]; ref Yasuda et al. [2012]
  kinact/Ki app for CYP2C9 relative to sesamin: approximately one-fifth

## c1cc2c(cc1[C@H]1OC[C@H]3[C@@H]1CO[C@@H]3c1ccc3c(c1)OCO3)OCO2 [sesamin]
[8]
  kinact: 0.00132 s⁻¹
[8]; rat liver microsomes, sesamin 0-50 μmol/L, preincubation 0, 5, 10 min
  inhibition of 4'- and 5-hydroxylation activities toward diclofenac: time- and concentration-dependently inhibited
[8]; read-out: kinact/Ki app
  kinact/KI: 48.3 M⁻¹ s⁻¹
[9]
  kinact: 0.00217 s⁻¹
  kinact/KI: 96.7 M⁻¹ s⁻¹
[10]; rat liver microsomes
  half-life time of the MI complex of sesamin: 0.167 h
  time to disappearance of the 459 nm peak after the termination of the metabolism: ≤ 30 min
[10]; rat liver microsomes 0.5 mg/mL, 20 μmol/L sesamin, at 60 min
  conversion of sesamin to SC-2 via SC-1: almost all of sesamin was converted to SC-2 via SC-1
[10]; rat liver microsomes, NADPH, 20 μmol/L sesamin, 37°C
  peak of sesamin-induced difference spectrum (MI complex): 459 nm
[11]
  peak of sesamin-induced difference spectrum (MI complex): 459 nm
[3]; sesamin 0, 10, 100 mg/kg bw for 3 days, then diclofenac 10 mg/kg bw
  effect of sesamin on pharmacokinetic parameters of diclofenac (Cmax, Tmax, AUC): No significant differences
[4]; sesamin 0, 10, 100 mg/kg bw and diclofenac 10 mg/kg bw simultaneously
  effect of sesamin on the diclofenac pharmacokinetics: no significant effects
[12]
  Cmax: 33 ng/mL and 94 nM
  Tmax: 1.2 ± 0.6 h
[13]
  concentration at 1 h: 390 ng/g and 1.1 µM
[14]
  expression of CYP2C protein in liver microsomes: no significant differences; also recorded: no remarkable change
[15]
  diclofenac hydroxylation activity in liver microsomes: no significant effects; also recorded: no significant differences; also recorded: no remarkable change
[5]
  absorption rate constant: 0.5 h⁻¹
  maximum inlet concentration to the liver: 130 nmol/L
[6]
  accumulation after repeated administration: did not detect the accumulation; also recorded: no accumulation
[16]
  fraction absorbed: 30%
[7]; CYP2C9 with sesamin in human liver microsomes, ref Yasuda et al. [2010]
  kinact: 0.13 min⁻¹
